The array DNA melting data of Ke et al. (doi:10.1101/2024.01.08.574731)

Columns and labels:
[1] = folding enthalpy; higher = less favourable; fluorescence melt of hairpins on a sequencing array, two-state fit; conditions: sodium 0.088 M
Method in brief: (§1)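 To match UV melts, fitted temperatures were raised by 9.35 °C. These fits were bootstrapped two-state models that gave melting temperature and folding enthalpy, combined by inverse variance over four replicates. The input was normalised Cy3 fluorescence of library hairpins with annealed Cy3 and quencher oligos on a sequenced MiSeq flow cell, imaged in 50 mM Na-HEPES pH 8.0, 25 mM NaCl in 2.5 °C steps up to 60 °C.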

[2] = melting temperature; fluorescence melt of hairpins on a sequencing array, two-state fit, raised by 9.35 °C to match UV melts; conditions: sodium 0.088 M
Method in brief: as §1

| Sequence | folding enthalpy [1] [kcal/mol] | Tm [2] [°C] |
| --- | --- | --- |
| GATCCAGATTGGATC ((((((...)))))) | -34.1 | 50.6 |
| GACTAGCGAAAGCTCGTC (((.(((....))).))) | -19.1 | 48 |
| GGCACGGGAAACCACGCC (((..((....))..))) | -28.8 | 46.2 |
| GATCCTCTCGAGGATC ((((((....)))))) | -42.4 | 58 |
| GCTGTAGGAAACTACAAC (.(((((....))))).) | -19.2 | 30.9 |
| GGATTCGAAAGAATTCC ((((((....))).))) | -20.4 | 42.6 |
| GCCAGGCGAAAGCTTCGC ((.(.((....)).).)) | -8.82 | 40.5 |
| ACGTTGAAAAACGT (((((....))))) | -20.2 | 47.1 |
| GTCCCAGGAAACTAGGAC ((((.((....)).)))) | -21.5 | 35.9 |
| GAGGTTGCGAAAGCACTC (((..(((....)))))) | -11.3 | 33.9 |
| CGACCGGAAACGGGGTCG ((((((....)))..))) | -28.8 | 48.6 |
| GATCCCGTTTGGGATC ((((((....)))))) | -43.4 | 63.6 |
| CGTCCCCGGAAACGGACG (((..(((....)))))) | -21.1 | 42.2 |
| GAGAACGAAAGTTACTC ((((((....))).))) | -12.4 | 31.1 |
| GATCTGCCACCAGATC ((((((....)))))) | -35.1 | 48.7 |
| GGCGTACCGAAAGGTGCC (((..(((....)))))) | -33.2 | 54.7 |
| GATTGTGGAAACACAATC (((((((....))))))) | -43.6 | 56.8 |
| GCCCTACGAAAGTACGGC (((.(((....))).))) | -27.3 | 46.2 |
| GGTGTACGAAAGTATACC (((.(((....))).))) | -47.6 | 53.3 |
| GAACGCGAAAGCGGTTC ((((((....))).))) | -14.3 | 57.3 |
| GCACAGCGAAAGCAGTGC ((((.((....)).)))) | -34.1 | 69.2 |
| GGGGTTGGAAACAGCTCC ((.(.((....)).).)) | -24.6 | 37 |
| GATCAGTGGTCTGATC ((((((....)))))) | -35.7 | 51.6 |

| Sequence | folding enthalpy [1] [kcal/mol] | Tm [2] [°C] |
| --- | --- | --- |
| GTCGGACGAAAGTCGGAC (((.(((....))).))) | -32.3 | 58.5 |
| GAGAAACGAAAGTTGCTC (((.(((....))).))) | -28 | 48.8 |
| GATCTTTGTTAAGATC ((((((....)))))) | -33.6 | 44 |
| GATCCCTCTGGGATC ((((((...)))))) | -31.3 | 66.6 |
| GGCACAGGAAACTACGCC (((..((....))..))) | -29.9 | 39.8 |
| GATCACACGAGTGATC ((((((....)))))) | -43.6 | 56.4 |
| CGCTAGAAATAGCG (((((....))))) | -24.9 | 51.8 |
| GTATACGAAAGTAAATAC ((((((....)))..))) | -14.8 | 27.7 |
| GATCCTCACCAGGATC ((((((....)))))) | -38.6 | 50.9 |
| GATAAAGCGAAAGCTATC (((..(((....)))))) | -14.2 | 33.1 |
| GATAAACGAAAGTTGATC (((.(((....))).))) | -23.4 | 39.4 |
| GATCGTCAACACGATC ((((((....)))))) | -32.9 | 51.5 |
| GCGAGCCTCGC ((((...)))) | -21.9 | 49.7 |
| GATCTTCTTAAAGATC ((((((....)))))) | -32.7 | 46 |
| GATCCCAGCGGGGATC ((((((....)))))) | -34.9 | 60.6 |
| GAGGTAGGAAACTACCTC (((((((....))))))) | -37.2 | 60 |
| GCTGGGCGAAAGCGCGGC ((.(.((....)).).)) | -33.2 | 64.1 |
| TAGTCGAAAGACTA (((((....))))) | -17.4 | 49.6 |
| GTCTATCGAAAGATCGAC (((.(((....))).))) | -40.4 | 41.4 |
| GGGCGGCGAAAGCCACCC (((.(((....))).))) | -26.3 | 67.3 |
| GGCCCCGGAAACAGGGCC (((((.(....).))))) | -43.7 | 58.2 |
| GATCCTGATGAGGATC ((((((....)))))) | -31.9 | 51.1 |
| GTCCAGGAAACTGGAC ((((((....)))))) | -34 | 62.4 |

| Sequence | folding enthalpy [1] [kcal/mol] | Tm [2] [°C] |
| --- | --- | --- |
| GGGATCGAAAGATAACCC ((((((....)))..))) | -19.4 | 34.9 |
| GGTTACGAAAGTATCACC ((((((....)))..))) | -12.5 | 28.2 |
| GCAATCGGAAACGACTGC (((.(((....))).))) | -28.9 | 45.1 |
| GCCATCGAAAGATCAGGC ((((((....)))..))) | -24.9 | 37.7 |
| GAAGCAGGAAACCGCTTC (((((.(....).))))) | -30.4 | 47.1 |
| GGTCTTGGAAACAAGATC (.(((((....))))).) | -25.7 | 44.5 |
| GCAACCGAAAGGTTATGC ((((((....)))..))) | -12.3 | 44.1 |
| GATTTGGGAAACCAAGTC ((.((((....)))).)) | -28.7 | 38.8 |
| GATCTAGGAAACTAGATC (((((((....))))))) | -43.1 | 51.9 |
| GCGGTGCGAAAGCTCGGC ((.(.((....)).).)) | -19.1 | 51 |
| GATCTCTTCGAGATC ((((((...)))))) | -36.9 | 55.4 |
| GATCAGCCCCTGATC ((((((...)))))) | -36.2 | 49.2 |
| GGTCTCACGAAAGTGACC (((..(((....)))))) | -14.5 | 37.9 |
| GATCCACTTGTGGATC ((((((....)))))) | -37.5 | 66.5 |
| GGGACTGGAAACGGTCCC (((((.(....).))))) | -44.6 | 57.6 |
| GTTTTCCGAAAGGAAAC (((.(((....)))))) | -13.6 | 47.8 |
| GTCAGCGCGAAAGCGGAC (((..(((....)))))) | -15.6 | 46.6 |
| GATCGTCCTTACGATC ((((((....)))))) | -40.7 | 53.8 |
| GCAGATGGAAACGTCTGC (((((.(....).))))) | -45.2 | 53.2 |
| GCTCTACGAAAGTAAAGC (((.(((....))).))) | -22.9 | 38.4 |
| GAACACGAAAGTGGGTTC ((((((....)))..))) | -16.4 | 37.1 |
| ATAGCGAAAGCTAT (((((....))))) | -15.9 | 54 |
| GAGGGCGGAAACACCCCC (.(((.(....).))).) | -16.4 | 30.9 |

| Sequence | folding enthalpy [1] [kcal/mol] | Tm [2] [°C] |
| --- | --- | --- |
| GATCCCTGGTGGGATC ((((((....)))))) | -31.1 | 58.1 |
| GTGCCGACGAAAGTCCAC (((..(((....)))))) | -8.42 | 53.8 |
| GGGTCTGGAAACAGGTCC ((..(((....)))..)) | -27.8 | 39.9 |
| GTCTGGGGAAACCTAGAC ((((.((....)).)))) | -29.7 | 47.6 |
| GTCGTGTCGAAAGACGAC (((..(((....)))))) | -19.9 | 48.9 |
| GTTTGTCCGAAAGGAAAC (((..(((....)))))) | -18.9 | 35.9 |
| GCTATCGGAAACGATAAC (.(((((....))))).) | -17.4 | 34.5 |
| GCCTATCCGAAAGGAGGC (((..(((....)))))) | -20.7 | 47.3 |
| GATCTAGGTTTAGATC ((((((....)))))) | -28.5 | 41.1 |
| GGCAACGGAAACGTCACC ((..(((....)))..)) | -13.9 | 26 |
| GCAGCCGAAAGGCTTGC ((((((....))).))) | -15.3 | 62 |
| GGCAACGAAAGTTTGCC ((((((....))).))) | -45.8 | 56.4 |
| GCCCGTCCGAAAGGAGGC (((..(((....)))))) | -13.9 | 43.6 |
| GCGTACGAAAGTAGCGC ((((((....))).))) | -31.1 | 68.8 |
| GGTACGTCGAAAGACACC (((..(((....)))))) | -9.89 | 33.3 |
| CGGAGGCGGAAACGCCCG (((..(((....)))))) | -11.7 | 54.7 |
| GTGCACCGAAAGGTCCAC (((.(((....))).))) | -27.3 | 45.2 |
| GCGTATCCACGC ((((....)))) | -26.4 | 51.7 |
| GCCCTGCGAAAGCAGAGC ((.((((....)))).)) | -18.8 | 60.4 |
| GCAGGCGGAAACGTCTGC ((((.((....)).)))) | -35.3 | 63.1 |
| GTGATTGCGAAAGCACAC (((..(((....)))))) | -14.4 | 38.1 |
| GTGAAACCGAAAGGTCAC (((..(((....)))))) | -20.4 | 42 |
| GCTTCGCGAAAGCTACGC ((.(.((....)).).)) | -12.6 | 42.9 |
